Measured values gathered from unrelated publications.

| SMILES | target or system | test | test system | setting | endpoint | result |
| --- | --- | --- | --- | --- | --- | --- |
| CCN(CC)C(=O)[C@@]1(c2ccccc2)C[C@H]1CN |  |  | male cynomolgus monkey, plasma | oral, 30 mg/kg | AUC(0-inf) | 40100 ng·h/mL |
| CCOP(=O)(OCC)[C@@H]1C[C@@H](n2cc(-c3ccccc3)nn2)ON1C (racemic) | human T-lymphocyte | cell growth or viability |  | 72 h | CC50 | > 250 µM |
| COc1ccc2nccc(N3CCc4c(cc(Cn5ccnc5)cc4-c4cn(C)nc4C(F)(F)F)C3=O)c2c1 |  |  | male CD-1 mouse, plasma | intravenous, 3 mg/kg | MRT(0-inf) | 36 min |
| Nc1cc(CNC(=O)c2cc3[nH]ccc3cc2Cl)cc(C(F)(F)F)c1 | HEK-293T | cell growth or viability |  | 100 µM, 24 h | viability | < 50% |
| COc1ccc2c(c1)c1c(n2CO)CN2CCc3cc(OCc4ccccc4)c(OC)cc3C2C1 (stereo not drawn) | HepG2 | cell growth or viability |  | 5 µM, 24 h | viability | 100% |
| CCOP(=O)(OCC)[C@@H]1C[C@H](n2cc(-c3ccccc3F)nn2)ON1C | human T-lymphocyte | cell growth or viability |  | 72 h | CC50 | > 250 µM |
| CC(C)(Nc1nc(-c2ccccn2)nc2ccccc12)c1ccccn1 |  |  | female BALB/c mouse, plasma | oral, 50 mg/kg | MRT(0-t) | 6.8 h |
| COc1cc(OC)c2nccc(N3CCc4c(cc(Cn5ccnc5)cc4-c4cn(C)nc4C(F)(F)F)C3=O)c2c1 |  |  | male CD-1 mouse, plasma | intravenous, 3 mg/kg | MRT(0-inf) | 30 min |
| CN(C(=O)n1cnc(-c2ccc[n+]([O-])c2)c1)C1CCCCC1 |  |  | male cynomolgus monkey, plasma | oral, 0.3 mg/kg | AUC(0-t) | 452 ng·h/mL |
| c1ccc(-c2nc(N3CCC(c4ccccn4)C3)c3ccccc3n2)nc1 (stereo not drawn) |  |  | female BALB/c mouse, plasma | oral, 12.5 mg/kg | MRT(0-inf) | 354 min |
| Cc1ccc2cncc(N3CCc4c(cc(Cn5ccnc5)cc4-c4cn(C)nc4C(F)(F)F)C3=O)c2c1 |  |  | male CD-1 mouse, plasma | intravenous, 3 mg/kg | MRT(0-inf) | 54 min |
| COc1ccc(CCN2CCC(Nc3nc4ccccc4n3Cc3ccc(F)cc3)CC2)cc1 | HepG2 | cell growth or viability, resazurin |  | 100 µM, 24 h | viability | 2% |
